Activity calls are given as the source filed them. The calls are words filed in the database; no cut-off is given here.
How the values were obtained:
Salmonella typhimurium [1] = test: Bactericidal activity against Salmonella Typhimurium […] assessed as survival at 1.25 mg/ml after 48 to 60 hrs in presence of rat S9 liver homogenate relative to control; assay type: functional, organism-based; settings: Salmonella enterica subsp. enterica serovar Typhimurium, Liver S9 fraction
Summary of the method: (§1)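 TM677 (pKM101) exposed to test substance in DMSO with or without S-9 from livers of Aroclor 1254-pretreated rats, 2 h at 37°, quenched with PBS, centrifuged, diluted and plated in triplicate without 8-azaguanine. Colonies scored after 48–60 h at 37°. Survival is expressed relative to a DMSO-only control after correction for dilution.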

Salmonella typhimurium [2] = test: Bactericidal activity against Salmonella Typhimurium […] assessed as survival at 2.5 mg/ml after 48 to 60 hrs in absence of rat S9 liver homogenate relative to control; assay type: functional, organism-based; settings: Salmonella enterica subsp. enterica serovar Typhimurium; summary of the method: as §1
Salmonella typhimurium [3] = test: Bactericidal activity against Salmonella Typhimurium […] assessed as survival at 2.5 mg/ml after 48 to 60 hrs in presence of rat S9 liver homogenate relative to control; assay type: functional, organism-based; settings: Salmonella enterica subsp. enterica serovar Typhimurium, Liver S9 fraction; summary of the method: as §1
Salmonella typhimurium [4] = test: Bactericidal activity against Salmonella Typhimurium […] assessed as survival at 0.625 mg/ml after 48 to 60 hrs in presence of rat S9 liver homogenate relative to control; assay type: functional, organism-based; settings: Salmonella enterica subsp. enterica serovar Typhimurium, Liver S9 fraction; summary of the method: as §1
Salmonella typhimurium [5] = test: Forward mutagenic activity in Salmonella Typhimurium […] assessed as mutant fraction at 5 mg/ml after 2 hrs in presence of rat S9 liver homogenate; assay type: toxicity, organism-based; settings: salmonella enterica subsp. enterica serovar typhimurium
Summary of the method: (§2)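 Forward mutation assay in S. typhimurium TM677 carrying pKM101, with or without Aroclor 1254-induced rat liver S-9 (9000×g). Substance in DMSO incubated with bacteria 2 h at 37°, quenched with PBS and plated in triplicate with and without 8-azaguanine, then grown 48–60 h at 37°. Mutant fraction is the mean 8-azaguanine-resistant colony count over the mean count without 8-azaguanine, corrected for dilution.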

Salmonella typhimurium [6] = test: Bactericidal activity against Salmonella Typhimurium […] assessed as survival at 0.3125 mg/ml after 48 to 60 hrs in presence of rat S9 liver homogenate relative to control; assay type: functional, organism-based; settings: Salmonella enterica subsp. enterica serovar Typhimurium, Liver S9 fraction; summary of the method: as §1
Salmonella typhimurium [7] = test: Forward mutagenic activity in Salmonella Typhimurium […] assessed as mutant fraction at 0.3125 mg/ml after 2 hrs in absence of rat S9 liver homogenate; assay type: toxicity, organism-based; settings: salmonella enterica subsp. enterica serovar typhimurium; summary of the method: as §2
Salmonella typhimurium [8] = test: Forward mutagenic activity in Salmonella Typhimurium […] assessed as mutant fraction at 0.625 mg/ml after 2 hrs in absence of rat S9 liver homogenate; assay type: toxicity, organism-based; settings: salmonella enterica subsp. enterica serovar typhimurium; summary of the method: as §2
Salmonella typhimurium [9] = test: Forward mutagenic activity in Salmonella Typhimurium […] assessed as mutant fraction at 1.25 mg/ml after 2 hrs in presence of rat S9 liver homogenate; assay type: toxicity, organism-based; settings: salmonella enterica subsp. enterica serovar typhimurium; summary of the method: as §2
Salmonella typhimurium [10] = test: Forward mutagenic activity in Salmonella Typhimurium […] assessed as mutant fraction at 5 mg/ml after 2 hrs in absence of rat S9 liver homogenate; assay type: toxicity, organism-based; settings: salmonella enterica subsp. enterica serovar typhimurium; summary of the method: as §2
Salmonella typhimurium [11] = test: Bactericidal activity against Salmonella Typhimurium […] assessed as survival at 5 mg/ml after 48 to 60 hrs in absence of rat S9 liver homogenate relative to control; assay type: functional, organism-based; settings: Salmonella enterica subsp. enterica serovar Typhimurium; summary of the method: as §1
Salmonella typhimurium [12] = test: Bactericidal activity against Salmonella Typhimurium […] assessed as survival at 0.3125 mg/ml after 48 to 60 hrs in absence of rat S9 liver homogenate relative to control; assay type: functional, organism-based; settings: Salmonella enterica subsp. enterica serovar Typhimurium; summary of the method: as §1
Salmonella typhimurium [13] = test: Forward mutagenic activity in Salmonella Typhimurium […] assessed as mutant fraction at 0.3125 mg/ml after 2 hrs in presence of rat S9 liver homogenate; assay type: toxicity, organism-based; settings: salmonella enterica subsp. enterica serovar typhimurium; summary of the method: as §2
Salmonella typhimurium [14] = test: Forward mutagenic activity in Salmonella Typhimurium […] assessed as mutant fraction at 1.25 mg/ml after 2 hrs in absence of rat S9 liver homogenate; assay type: toxicity, organism-based; settings: salmonella enterica subsp. enterica serovar typhimurium; summary of the method: as §2
Salmonella typhimurium [15] = test: Bactericidal activity against Salmonella Typhimurium […] assessed as survival at 1.25 mg/ml after 48 to 60 hrs in absence of rat S9 liver homogenate relative to control; assay type: functional, organism-based; settings: Salmonella enterica subsp. enterica serovar Typhimurium; summary of the method: as §1
Salmonella typhimurium [16] = test: Forward mutagenic activity in Salmonella Typhimurium […] assessed as mutant fraction at 2.5 mg/ml after 2 hrs in presence of rat S9 liver homogenate; assay type: toxicity, organism-based; settings: salmonella enterica subsp. enterica serovar typhimurium; summary of the method: as §2
Biomphalaria glabrata [17] = test: Molluscicidal activity against Biomphalaria glabrata assessed as mortality at 15 ppm after 24 hrs; assay type: functional
Summary of the method: (§3)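 Lab-bred B. glabrata (about 12 mm shell diameter), five snails per test, tested in duplicate at 21–22°. Samples dissolved in MeOH and diluted in dechlorinated tap water, final MeOH ≤1% v/v. Snails immersed 24 h, rinsed, then held 24 h in clean water. Death means no heartbeat under a dissecting microscope. Negative control was 1% MeOH.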

Salmonella typhimurium [18] = test: Forward mutagenic activity in Salmonella Typhimurium […] assessed as mutant fraction at 0.625 mg/ml after 2 hrs in presence of rat S9 liver homogenate; assay type: toxicity, organism-based; settings: salmonella enterica subsp. enterica serovar typhimurium; summary of the method: as §2
Salmonella typhimurium [19] = test: Bactericidal activity against Salmonella Typhimurium […] assessed as survival at 0.625 mg/ml after 48 to 60 hrs in absence of rat S9 liver homogenate relative to control; assay type: functional, organism-based; settings: Salmonella enterica subsp. enterica serovar Typhimurium; summary of the method: as §1
Salmonella typhimurium [20] = test: Forward mutagenic activity in Salmonella Typhimurium […] assessed as mutant fraction at 2.5 mg/ml after 2 hrs in absence of rat S9 liver homogenate; assay type: toxicity, organism-based; settings: salmonella enterica subsp. enterica serovar typhimurium; summary of the method: as §2
Salmonella typhimurium [21] = test: Bactericidal activity against Salmonella Typhimurium […] assessed as survival at 5 mg/ml after 48 to 60 hrs in presence of rat S9 liver homogenate relative to control; assay type: functional, organism-based; settings: Salmonella enterica subsp. enterica serovar Typhimurium, Liver S9 fraction; summary of the method: as §1
Biomphalaria glabrata [22] = test: Molluscicidal activity against Biomphalaria glabrata assessed as mortality at 20 ppm after 24 hrs; assay type: functional; summary of the method: as §3
Biomphalaria glabrata [23] = test: Molluscicidal activity against Biomphalaria glabrata assessed as mortality at 1.25 ppm after 24 hrs; assay type: functional; summary of the method: as §3
Salmonella typhimurium [24] = test: Bactericidal activity against Salmonella Typhimurium […] assessed as survival at 5.8 mg/ml after 48 to 60 hrs in absence of rat S9 liver homogenate; assay type: functional, organism-based; settings: Salmonella enterica subsp. enterica serovar Typhimurium
Summary of the method: (§4)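 Forward mutation assay in S. typhimurium TM677 carrying plasmid pKM101, without S-9. Bacteria were mixed with MEM, test substance added in DMSO, and incubated 2 h at 37°. The mix was quenched with PBS, pelleted, diluted and plated in triplicate without 8-azaguanine. Colonies were counted after 48–60 h at 37°. Survival was dilution-corrected and taken relative to a DMSO-only control.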

Salmonella typhimurium [25] = test: Bactericidal activity against Salmonella Typhimurium […] assessed as survival at 0.5 mg/ml after 48 to 60 hrs in presence of rat S9 liver homogenate; assay type: functional, organism-based; settings: Salmonella enterica subsp. enterica serovar Typhimurium, Liver S9 fraction
Summary of the method: (§5)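 TM677 (pKM101) forward mutation assay run with a 9000×g liver supernatant (S-9) from Aroclor 1254-pretreated rats. Test substance was added in DMSO and incubated 2 h at 37°, then quenched with PBS. Cells were pelleted, diluted and plated in triplicate without 8-azaguanine, and colonies counted after 48–60 h at 37°. Survival was dilution-corrected and taken relative to a DMSO solvent control.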

Salmonella typhimurium [26] = test: Bactericidal activity against Salmonella Typhimurium […] assessed as survival at 50 mg/ml after 48 to 60 hrs in presence of rat S9 liver homogenate; assay type: functional, organism-based; settings: Salmonella enterica subsp. enterica serovar Typhimurium, Liver S9 fraction; summary of the method: as §5
Salmonella typhimurium [27] = test: Bactericidal activity against Salmonella Typhimurium […] assessed as survival at 0.058 mg/ml after 48 to 60 hrs in absence of rat S9 liver homogenate; assay type: functional, organism-based; settings: Salmonella enterica subsp. enterica serovar Typhimurium; summary of the method: as §4
Salmonella typhimurium [28] = test: Bactericidal activity against Salmonella Typhimurium […] assessed as survival at 0.58 mg/ml after 48 to 60 hrs in absence of rat S9 liver homogenate; assay type: functional, organism-based; settings: Salmonella enterica subsp. enterica serovar Typhimurium; summary of the method: as §4

CC(=O)N[C@H]1[C@H](O[C@H]2CC[C@]3(C)[C@H]4CC=C5[C@H]6CC(C)(C)CC[C@]6(C(=O)O)[C@H](O)C[C@@]5(C)[C@]4(C)CC[C@H]3C2(C)C)O[C@H](CO)[C@@H](O)[C@@H]1O
Activity (Salmonella typhimurium [1]): 200% | Activity (Salmonella typhimurium [2]): 100% | Activity (Salmonella typhimurium [3]): 100% | Activity (Salmonella typhimurium [4]): 100% | Activity (Salmonella typhimurium [5]): 4.6 | Activity (Salmonella typhimurium [6]): 100% | Activity (Salmonella typhimurium [7]): 4.9 | Activity (Salmonella typhimurium [8]): 5.4 | Activity (Salmonella typhimurium [9]): 2.6 | Activity (Salmonella typhimurium [10]): 4.7 | Activity (Salmonella typhimurium [11]): 100% | Activity (Salmonella typhimurium [12]): 100% | Activity (Salmonella typhimurium [13]): 3.2 | Activity (Salmonella typhimurium [14]): 5.4 | Activity (Salmonella typhimurium [15]): 100% | Activity (Salmonella typhimurium [16]): 2.9 | Activity (Biomphalaria glabrata [17]): 100% | Activity (Salmonella typhimurium [18]): 3.1 | Activity (Salmonella typhimurium [19]): 100% | Activity (Salmonella typhimurium [20]): 4.7 | Activity (Salmonella typhimurium [21]): 100%

CC(=O)N[C@H]1[C@H](O[C@H]2CC[C@]3(C)[C@H]4CC=C5[C@H]6CC(C)(C)CC[C@]6(C(=O)O)CC[C@@]5(C)[C@]4(C)CC[C@H]3C2(C)C)O[C@H](CO[C@@H]2O[C@H](CO)[C@@H](O)[C@H](O)[C@H]2O)[C@@H](O)[C@@H]1O
Activity (Salmonella typhimurium [2]): 100% | Activity (Biomphalaria glabrata [22]): 100% | Activity (Salmonella typhimurium [7]): 4.1 | Activity (Salmonella typhimurium [8]): 4.2 | Activity (Salmonella typhimurium [10]): 5 | Activity (Salmonella typhimurium [11]): 100% | Activity (Salmonella typhimurium [12]): 100% | Activity (Salmonella typhimurium [14]): 4 | Activity (Salmonella typhimurium [15]): 100% | Activity (Salmonella typhimurium [19]): 100% | Activity (Salmonella typhimurium [20]): 3.1

CC(=O)N[C@H]1[C@H](O[C@H]2CC[C@]3(C)[C@H]4CC=C5[C@H]6CC(C)(C)CC[C@]6(C(=O)O)CC[C@@]5(C)[C@]4(C)CC[C@H]3C2(C)C)O[C@H](CO)[C@@H](O)[C@@H]1O [ARIDANIN]
Activity (Salmonella typhimurium [1]): 100% | Activity (Salmonella typhimurium [2]): 100% | Activity (Salmonella typhimurium [3]): 100% | Activity (Biomphalaria glabrata [23]): 100% | Activity (Salmonella typhimurium [4]): 100% | Activity (Salmonella typhimurium [5]): 4 | Activity (Salmonella typhimurium [6]): 100% | Activity (Salmonella typhimurium [7]): 4.5 | Activity (Salmonella typhimurium [8]): 5.6 | Activity (Salmonella typhimurium [9]): 3.2 | Activity (Salmonella typhimurium [10]): 4.2 | Activity (Salmonella typhimurium [11]): 100% | Activity (Salmonella typhimurium [12]): 89% | Activity (Salmonella typhimurium [13]): 2.5 | Activity (Salmonella typhimurium [14]): 4.1 | Activity (Salmonella typhimurium [15]): 100% | Activity (Salmonella typhimurium [16]): 2.8 | Activity (Salmonella typhimurium [18]): 2.9 | Activity (Salmonella typhimurium [19]): 98% | Activity (Salmonella typhimurium [20]): 3.3 | Activity (Salmonella typhimurium [21]): 100%

CC1(C)CC[C@]2(C(=O)O)[C@H](O)C[C@]3(C)C(=CC[C@@H]4[C@@]5(C)CC[C@H](OS(=O)(=O)O)C(C)(C)[C@@H]5CC[C@]43C)[C@H]2C1
Activity (Salmonella typhimurium [24]): inactive | Activity (Salmonella typhimurium [25]): inactive | Activity (Biomphalaria glabrata [22]): Non-toxic | Activity (Salmonella typhimurium [26]): inactive | Activity (Salmonella typhimurium [27]): inactive | Activity (Salmonella typhimurium [28]): inactive | Activity (Salmonella typhimurium [21]): inactive

Reference: ChEMBL document CHEMBL1147391, “Isolation of echinocystic acid-3-O-sulfate, a new triterpene, from Tetrapleura tetraptera, and evaluation of the mutagenic potential of molluscicidal extracts and isolates” (J Nat Prod, 1993)
